From article PMC6839502 (Journal of Alzheimer's Disease, 2019)
Like-named read-outs stand apart in the source and are kept apart here.

Type: in vivo, human
Conditions: for AUCtau / Cmax / CL/F / Cmin / Rac (observed accumulation ratio) / Vz/F: geometric mean (% CV); for Tmax: median (range); for t1/2: arithmetic mean±SD
Outline: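 Healthy adults (18–55 y) or older subjects (60–85 y) received oral QD doses for 14 days, fasted on Day 1. Plasma was sampled pre-dose and at 0.5, 1, 2, 4, 8, 12, and 24 h, plus 1.5 h (B8271001) or 6 h (B8271004). Day 14 sampling extended to 120 h. Urine was also collected. Samples were analysed by validated HPLC-MS/MS; plasma LLOQ 0.500 or 5.00 ng/mL, urine LLOQ 0.050 ng/mL. Parameters were derived by non-compartmental analysis.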

[1] = 5 mg QD, Day 14, healthy adults
[2] = 15 mg QD, Day 1, healthy adults
[3] = 15 mg QD, Day 7, healthy adults
[4] = 15 mg QD, Day 14, healthy adults
[5] = 50 mg QD, Day 1, healthy adults
[6] = 50 mg QD, Day 1, healthy older subjects
[7] = 50 mg QD, Day 7, healthy adults
[8] = 50 mg QD, Day 14, healthy adults
[9] = 50 mg QD, Day 14, healthy older subjects
[10] = 50 mg or 125 mg QD, healthy older subjects
[11] = 125 mg QD, Day 1, healthy adults
[12] = 125 mg QD, Day 1, healthy older subjects
[13] = 125 mg QD, Day 7, healthy adults
[14] = 125 mg QD, Day 14, healthy adults
[15] = 125 mg QD, Day 14, healthy older subjects

In the case of `C[C@H]1C[C@H]2CSC(N)=N[C@@]2(c2nc(NC(=O)c3ccc(OC(F)F)cn3)cs2)CO1` [PF-06751979], the AUCtau (5 mg QD, Day 1, healthy adults) is reported as 167.7 (18) ng.hr/mL, the Cmax (5 mg QD, Day 1, healthy adults) is reported as 10.12 (22) ng/mL and the Tmax (5 mg QD, Day 1, healthy adults) is reported as 3.98 (2.03–12.3) h. The AUCtau (5 mg QD, Day 7, healthy adults) was 395.2 (20) ng.h/mL, the Cmax (5 mg QD, Day 7, healthy adults) was 20.68 (22) ng/mL and the Tmax (5 mg QD, Day 7, healthy adults) was 6.02 (3.95–8.05) h. The t1/2 [1] was 37.15 ± 5.20 h, the AUCtau [1] was 422.2 (20) ng.hr/mL and the CL/F [1] was 197.1 (20) mL/min. The Cmax [1] was 22.41 (23) ng/mL, the Cmin [1] was 12.55 (22) ng/mL and the “Rac (observed accumulation ratio)” value [1] was 2.52 (12). For the same molecule, the Vz/F [1] was 628.7 (18) L, the Tmax [1] was 4.01 (3.98–8.02) h and the AUCtau [2] was 478.8 (20) ng.hr/mL. The Cmax [2] was 28.90 (22) ng/mL, the Tmax [2] was 4.07 (4.00–7.83) h and the AUCtau [3] was 1149 (12) ng.h/mL. For the same molecule, the Cmax [3] was 64.34 (12) ng/mL, the Tmax [3] was 4.02 (2.17–8.03) h and the t1/2 [4] was 30.65 ± 3.19 h. The AUCtau [4] was 1152 (13) ng.hr/mL, the CL/F [4] was 216.9 (12) mL/min and the Cmax [4] was 64.63 (14) ng/mL. The Cmin [4] was 32.75 (14) ng/mL, the “Rac (observed accumulation ratio)” value [4] was 2.41 (14) and the Vz/F [4] was 573.2 (12) L. The Tmax [4] was 4.05 (4.02–7.87) h, the AUCtau [5] was 1739 (14) ng.hr/mL and the Cmax [5] was 120.6 (17) ng/mL. The Tmax [5] was 2.99 (1.02–4.07) h, the AUCtau [6] was 1621 (22) ng.hr/mL and the Cmax [6] was 102.9 (25) ng/mL. For the same molecule, the Tmax [6] was 4.00 (2.02–7.98) h, the AUCtau [7] was 4181 (20) ng.h/mL and the Cmax [7] was 241.1 (20) ng/mL. For the same molecule, the Tmax [7] was 3.83 (1.43–4.07) h, the t1/2 [8] was 37.36 ± 5.91 h and the AUCtau [8] was 4236 (24) ng.hr/mL. The CL/F [8] was 196.9 (24) mL/min, the Cmax [8] was 245.7 (21) ng/mL and the Cmin [8] was 120.4 (25) ng/mL. The “Rac (observed accumulation ratio)” value [8] was 2.43 (15), the Vz/F [8] was 629.0 (27) L and the Tmax [8] was 3.00 (0.88–8.08) h. The t1/2 [9] was 39.95 ± 3.18 h, the AUCtau [9] was 4505 (20) ng.h/mL and the CL/F [9] was 184.9 (20) mL/min. The Cmax [9] was 256.4 (23) ng/mL, the Cmin [9] was 135.8 (18) ng/mL and the Vz/F [9] was 637.4 (23) L. For the same molecule, the Tmax [9] was 4.00 (2.00–4.20) h, the “Median Tmax” value [10] was 4 h and the “Steady state achieved by” value [10] was at most 7 days. For the same molecule, the AUCtau [11] was 6380 (15) ng.hr/mL, the Cmax [11] was 442.7 (20) ng/mL and the Tmax [11] was 4.00 (2.00–6.03) h. For the same molecule, the AUCtau [12] was 5238 (24) ng.hr/mL, the Cmax [12] was 377.1 (30) ng/mL and the Tmax [12] was 4.00 (2.00–4.03) h. For the same molecule, the AUCtau [13] was 13810 (16) ng.h/mL, the Cmax [13] was 818.7 (19) ng/mL and the Tmax [13] was 3.00 (2.00–6.00) h. The t1/2 [14] was 30.73 ± 5.75 h, the AUCtau [14] was 13990 (14) ng.hr/mL and the CL/F [14] was 149.0 (14) mL/min. For the same molecule, the Cmax [14] was 837.6 (16) ng/mL, the Cmin [14] was 390.3 (18) ng/mL and the “Rac (observed accumulation ratio)” value [14] was 2.19 (11). The Vz/F [14] was 390.5 (23) L, the Tmax [14] was 4.00 (2.00–12.00) h and the t1/2 [15] was 40.76 ± 3.90 h. The AUCtau [15] was 14750 (23) ng.h/mL, the CL/F [15] was 141.4 (23) mL/min and the Cmax [15] was 879.4 (28) ng/mL. The Cmin [15] was 429.9 (23) ng/mL, the Vz/F [15] was 496.1 (30) L and the Tmax [15] was 4.00 (2.00–4.03) h.
